For experiment [1], the system named is Enterobacter cloacae. The experiment is described as follows: Antibacterial activity against Enterobacter cloacae by Etest method in presence of 4 ug/ml NAB7068. The experiment is classed as functional.
For experiment [2], the system named is Enterobacter cloacae. The experiment is described as follows: Antibacterial activity against Enterobacter cloacae ATCC 23355 […] by Etest method in presence of 1 ug/ml NAB7061. The experiment is classed as functional.
Experiment [3] relates to Escherichia coli. The experiment is described as follows: microbe, parasite or virus in culture. The settings on record: ATCC 25992.
In experiment [4] the test system is Escherichia coli. The experiment is described as follows: Antibacterial activity against 5 x 10^5 CFU/ml Escherichia coli ATCC 25992 in presence of 8 ug/ml NAB7061 by Checkerboard method. The experiment is classed as functional.
In experiment [5] the test system is Acinetobacter baumannii. The experiment is described as follows: Antibacterial activity against Acinetobacter baumannii ATCC 19606 by Etest method in presence of NAB739. The experiment is classed as functional.
Experiment [6] has as its system Klebsiella oxytoca. The experiment is described as follows: Antibacterial activity against Klebsiella oxytoca ATCC 13182 by Etest method in presence of 4 ug/ml NAB7065. Format: functional.
For experiment [7], the system named is Pseudomonas aeruginosa. The experiment is described as follows: Antibacterial activity against Pseudomonas aeruginosa ATCC 27853by Etest method in presence of 2 ug/ml NAB739. The experiment is classed as functional.
Experiment [8] concerns Citrobacter freundii. The experiment is described as follows: Antibacterial activity against Citrobacter freundii ATCC 8090 by Etest method in presence of 4 ug/ml NAB7069. The experiment is classed as functional.
Experiment [9] has as its system Klebsiella pneumoniae. The experiment is described as follows: Antibacterial activity against Klebsiella pneumoniae ATCC 13883 by Etest method in presence of 4 ug/ml NAB7061. Format: functional. Put shortly:
(§1)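 MICs of the antibiotic taken from E-strips on Mueller-Hinton agar, run both with and without peptide. […] Inoculum was prepared per the strip manufacturer, matching CLSI M2-A9.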

The subject of experiment [10] is Klebsiella pneumoniae. The experiment is described as follows: Antibacterial activity against Klebsiella pneumoniae ATCC 13883 by Etest method in presence of 1 ug/ml NAB7061. The experiment is classed as functional. Put shortly: as §1
The test system of experiment [11] is Enterobacter cloacae. The experiment is described as follows: Antibacterial activity against Enterobacter cloacae CCUG52947 by Etest method in presence of 4 ug/ml NAB7067. The experiment is classed as functional.
Experiment [12] deals with Escherichia coli. The experiment is described as follows: Antibacterial activity against Escherichia coli ATCC 25992 by Etest method. Format: functional. Put shortly: (§2)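 E-strip MIC on Mueller-Hinton agar without added peptide; inoculum per manufacturer, matching CLSI M2-A9.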
Experiment [13] has as its system Escherichia coli. The experiment is described as follows: Antibacterial activity against Escherichia coli IH3080 by Etest method in presence of 2 ug/ml NAB7062. The experiment is classed as functional.
Experiment [14] relates to Escherichia coli. The experiment is described as follows: Antibacterial activity against Escherichia coli by Etest method in presence of 4 ug/ml NAB7061. The experiment is classed as functional.
Experiment [15] has as its system Acinetobacter baumannii. The experiment is described as follows: Antibacterial activity against Acinetobacter baumannii ATCC 19606 by Etest method in presence of 0.5 ug/ml NAB739. The experiment is classed as functional.
Experiment [16] relates to Acinetobacter baumannii. The experiment is described as follows: Antibacterial activity against Acinetobacter baumannii F264 by Etest method in presence of […] NAB739. The experiment is classed as functional.
The test system of experiment [17] is Escherichia coli. The experiment is described as follows: microbe, parasite or virus in culture. As to conditions: ATCC 25992. The source holds these as a separate data set.
Experiment [18] deals with Acinetobacter baumannii. The experiment is described as follows: Antibacterial activity against Acinetobacter baumannii F264 by Etest method. Format: functional. Put shortly: as §2

Each structure is given as a SMILES string. Converted amounts (≈) assume the structure as drawn.

`CO[C@H]1/C=C/O[C@@]2(C)Oc3c(C)c(O)c4c(O)c(c(/C=N/N5CCN(C)CC5)c(O)c4c3C2=O)NC(=O)/C(C)=C\C=C\[C@H](C)[C@H](O)[C@@H](C)[C@@H](O)[C@@H](C)[C@H](OC(C)=O)[C@@H]1C` [RIFAMPIN]: the MIC in experiment [1] worked out at 0.016 µg/mL; in experiment [2], 8 µg/mL; in [3] it was 8 µg/mL (≈ 9.72 µM); in experiment [4], 0.031 µg/mL; in experiment [6], 0.032 µg/mL; in [7], 4 µg/mL. Further, the MIC stood at 0.023 µg/mL in experiment [8]; 0.064 µg/mL in experiment [9]; 1.5 µg/mL in experiment [10]; 0.032 µg/mL in experiment [11]; 8 µg/mL (≈ 9.72 µM) in experiment [12]; 0.19 µg/mL in experiment [13]. Further, the MIC in experiment [14] was 0.016 µg/mL; in experiment [15] it was 0.047 µg/mL; in [16] it was 0.38 µg/mL; in experiment [17], 8 µg/mL (≈ 9.72 µM); in experiment [18] it was 12 µg/mL (≈ 14.6 µM). In experiment [5], the “fractional inhibitory concentration index (FICI)” value amounted to 0.126.
